The M2OR odorant receptor database

Assays:
Conditions in all cases: stereoisomer not certain
[1] = target: T1, OR51I2 (Homo sapiens) (UniProt Q9H344)
T1 sequence (whole entry): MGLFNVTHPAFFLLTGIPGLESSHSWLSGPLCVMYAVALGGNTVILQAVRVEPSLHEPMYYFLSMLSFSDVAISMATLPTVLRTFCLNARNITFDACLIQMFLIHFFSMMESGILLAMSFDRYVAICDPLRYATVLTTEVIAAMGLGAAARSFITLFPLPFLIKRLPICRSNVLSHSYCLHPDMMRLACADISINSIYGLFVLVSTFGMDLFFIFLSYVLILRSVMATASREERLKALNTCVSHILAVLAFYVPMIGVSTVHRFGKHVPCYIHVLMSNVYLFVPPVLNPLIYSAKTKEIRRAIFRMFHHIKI
Method in brief: (§1)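 Transient luciferase assays in mammalian cell lines were common, though methods varied by source. The values come from published papers and their supplementary material, with extra details from the original authors when needed. Responsive refers to a measured signal the original authors judged statistically different from baseline, and non-responsive (inactive) to the remainder.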

[2] = target: T2, OR51J1 (Homo sapiens) (UniProt Q9H342)
T2 sequence (whole entry): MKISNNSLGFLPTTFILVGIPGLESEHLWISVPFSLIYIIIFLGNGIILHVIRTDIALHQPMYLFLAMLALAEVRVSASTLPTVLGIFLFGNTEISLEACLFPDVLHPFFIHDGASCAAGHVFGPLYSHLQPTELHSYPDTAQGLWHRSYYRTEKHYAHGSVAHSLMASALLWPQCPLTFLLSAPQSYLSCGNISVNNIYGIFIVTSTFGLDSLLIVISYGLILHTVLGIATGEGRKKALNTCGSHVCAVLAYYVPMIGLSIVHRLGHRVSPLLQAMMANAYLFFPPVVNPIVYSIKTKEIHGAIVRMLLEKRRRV
Method in brief: as §1

[3] = target: T3, OR51L1 (Homo sapiens) (UniProt Q8NGJ5)
T3 sequence (whole entry): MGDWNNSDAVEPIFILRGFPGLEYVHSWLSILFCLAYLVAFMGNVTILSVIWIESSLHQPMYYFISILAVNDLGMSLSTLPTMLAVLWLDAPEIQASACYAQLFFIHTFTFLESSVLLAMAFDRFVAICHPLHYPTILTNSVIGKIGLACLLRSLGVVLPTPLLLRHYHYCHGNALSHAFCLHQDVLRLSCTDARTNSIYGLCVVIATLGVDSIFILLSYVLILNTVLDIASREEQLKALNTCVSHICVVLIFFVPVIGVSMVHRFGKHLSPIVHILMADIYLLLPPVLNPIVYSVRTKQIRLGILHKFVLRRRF
Method in brief: as §1

[4] = target: T4, OR51M1 (Homo sapiens) (UniProt Q9H341)
T4 sequence (whole entry): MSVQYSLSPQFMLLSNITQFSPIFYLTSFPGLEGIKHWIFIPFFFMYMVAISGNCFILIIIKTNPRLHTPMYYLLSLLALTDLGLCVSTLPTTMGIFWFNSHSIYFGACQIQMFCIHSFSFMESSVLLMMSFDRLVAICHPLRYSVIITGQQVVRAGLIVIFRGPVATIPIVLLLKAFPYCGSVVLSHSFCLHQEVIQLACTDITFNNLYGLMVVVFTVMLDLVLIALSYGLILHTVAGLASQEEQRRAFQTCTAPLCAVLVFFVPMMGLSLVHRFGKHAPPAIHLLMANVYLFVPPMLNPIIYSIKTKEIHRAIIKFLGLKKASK
Method in brief: as §1

[5] = target: T5, OR51Q1 (Homo sapiens) (UniProt Q8NH59)
T5 sequence (whole entry): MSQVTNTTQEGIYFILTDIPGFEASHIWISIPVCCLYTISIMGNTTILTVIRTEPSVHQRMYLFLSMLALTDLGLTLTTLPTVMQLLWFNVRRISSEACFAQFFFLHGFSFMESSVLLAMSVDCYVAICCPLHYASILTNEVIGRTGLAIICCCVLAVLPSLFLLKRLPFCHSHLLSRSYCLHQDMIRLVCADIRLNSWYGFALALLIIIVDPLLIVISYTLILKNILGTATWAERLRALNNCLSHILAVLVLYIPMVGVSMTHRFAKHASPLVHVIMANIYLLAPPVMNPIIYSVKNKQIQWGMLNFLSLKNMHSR
Method in brief: as §1

[6] = target: T6, OR51S1 (Homo sapiens) (UniProt Q8NGJ8)
T6 sequence (whole entry): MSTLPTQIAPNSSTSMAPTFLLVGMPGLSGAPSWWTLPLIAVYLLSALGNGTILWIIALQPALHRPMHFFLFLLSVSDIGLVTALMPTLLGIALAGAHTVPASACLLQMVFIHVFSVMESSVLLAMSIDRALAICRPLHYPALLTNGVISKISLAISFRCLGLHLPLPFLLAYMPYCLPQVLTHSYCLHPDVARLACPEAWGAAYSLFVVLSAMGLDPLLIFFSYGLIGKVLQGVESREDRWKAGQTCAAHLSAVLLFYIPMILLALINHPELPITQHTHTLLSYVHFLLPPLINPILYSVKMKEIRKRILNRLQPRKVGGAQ
Method in brief: as §1

[7] = target: T7, OR51T1 (Homo sapiens) (UniProt Q8NGJ9)
T7 sequence (whole entry): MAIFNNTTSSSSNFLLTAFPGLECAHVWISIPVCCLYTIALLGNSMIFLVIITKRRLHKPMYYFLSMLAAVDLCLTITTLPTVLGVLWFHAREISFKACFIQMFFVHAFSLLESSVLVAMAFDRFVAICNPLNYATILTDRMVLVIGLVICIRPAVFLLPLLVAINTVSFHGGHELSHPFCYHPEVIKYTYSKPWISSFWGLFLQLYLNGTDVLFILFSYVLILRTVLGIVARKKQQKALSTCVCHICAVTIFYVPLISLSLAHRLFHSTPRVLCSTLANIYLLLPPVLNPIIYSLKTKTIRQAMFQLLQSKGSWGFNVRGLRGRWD
Method in brief: as §1

[8] = target: T8, OR51V1 (Homo sapiens) (UniProt Q9H2C8)
T8 sequence (whole entry): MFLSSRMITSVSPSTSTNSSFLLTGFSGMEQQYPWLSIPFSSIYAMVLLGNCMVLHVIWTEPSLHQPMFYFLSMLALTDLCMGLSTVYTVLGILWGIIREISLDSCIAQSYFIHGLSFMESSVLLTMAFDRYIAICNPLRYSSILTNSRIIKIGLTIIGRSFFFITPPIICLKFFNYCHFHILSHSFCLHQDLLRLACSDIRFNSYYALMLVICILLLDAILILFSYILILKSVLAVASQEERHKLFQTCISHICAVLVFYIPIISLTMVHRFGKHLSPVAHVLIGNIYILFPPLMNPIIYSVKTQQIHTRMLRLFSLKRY
Method in brief: as §1

[9] = target: T9, OR52A1 (Homo sapiens) (UniProt Q9UKL2)
T9 sequence (whole entry): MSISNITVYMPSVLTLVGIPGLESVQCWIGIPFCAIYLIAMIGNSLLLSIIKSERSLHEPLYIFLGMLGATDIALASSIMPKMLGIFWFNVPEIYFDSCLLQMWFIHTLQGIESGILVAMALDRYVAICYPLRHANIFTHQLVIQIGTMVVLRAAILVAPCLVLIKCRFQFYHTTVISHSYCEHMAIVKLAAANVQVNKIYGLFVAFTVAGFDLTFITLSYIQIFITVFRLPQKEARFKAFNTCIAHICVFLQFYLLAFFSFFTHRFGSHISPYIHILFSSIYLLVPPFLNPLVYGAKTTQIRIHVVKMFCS
Method in brief: as §1

[10] = target: T10, OR52A4P (Homo sapiens) (UniProt A6NMU1)
T10 sequence (whole entry): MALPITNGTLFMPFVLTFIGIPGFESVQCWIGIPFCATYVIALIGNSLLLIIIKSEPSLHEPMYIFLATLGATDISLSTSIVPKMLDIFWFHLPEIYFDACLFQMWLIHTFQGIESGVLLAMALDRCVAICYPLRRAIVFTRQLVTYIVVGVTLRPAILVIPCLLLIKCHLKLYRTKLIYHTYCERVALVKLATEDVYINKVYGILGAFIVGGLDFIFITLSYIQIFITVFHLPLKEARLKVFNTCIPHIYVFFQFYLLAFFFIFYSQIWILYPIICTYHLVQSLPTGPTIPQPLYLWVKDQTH
Method in brief: as §1

[11] = target: T11, OR52A5 (Homo sapiens) (UniProt Q9H2C5)
T11 sequence (whole entry): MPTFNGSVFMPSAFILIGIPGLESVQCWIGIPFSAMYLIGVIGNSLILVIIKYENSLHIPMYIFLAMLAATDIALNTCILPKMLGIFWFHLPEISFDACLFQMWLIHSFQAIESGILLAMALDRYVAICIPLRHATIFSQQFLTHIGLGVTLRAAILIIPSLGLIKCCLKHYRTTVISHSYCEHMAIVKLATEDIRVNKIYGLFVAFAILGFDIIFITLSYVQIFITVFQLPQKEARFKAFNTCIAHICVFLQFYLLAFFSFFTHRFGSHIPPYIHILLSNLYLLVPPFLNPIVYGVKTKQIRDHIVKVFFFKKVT
Method in brief: as §1

[12] = target: T12, OR52B2 (Homo sapiens) (UniProt Q96RD2)
T12 sequence (whole entry): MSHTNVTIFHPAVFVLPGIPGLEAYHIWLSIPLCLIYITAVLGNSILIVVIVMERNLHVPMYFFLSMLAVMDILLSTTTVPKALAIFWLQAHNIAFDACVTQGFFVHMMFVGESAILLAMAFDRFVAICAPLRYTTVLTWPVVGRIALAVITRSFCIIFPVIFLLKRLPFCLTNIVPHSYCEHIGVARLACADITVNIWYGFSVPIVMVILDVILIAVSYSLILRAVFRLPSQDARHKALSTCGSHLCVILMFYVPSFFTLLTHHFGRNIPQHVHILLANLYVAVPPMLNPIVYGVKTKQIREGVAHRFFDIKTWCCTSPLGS
Method in brief: as §1

[13] = target: T13, OR52B4 (Homo sapiens) (UniProt Q8NGK2)
T13 sequence (whole entry): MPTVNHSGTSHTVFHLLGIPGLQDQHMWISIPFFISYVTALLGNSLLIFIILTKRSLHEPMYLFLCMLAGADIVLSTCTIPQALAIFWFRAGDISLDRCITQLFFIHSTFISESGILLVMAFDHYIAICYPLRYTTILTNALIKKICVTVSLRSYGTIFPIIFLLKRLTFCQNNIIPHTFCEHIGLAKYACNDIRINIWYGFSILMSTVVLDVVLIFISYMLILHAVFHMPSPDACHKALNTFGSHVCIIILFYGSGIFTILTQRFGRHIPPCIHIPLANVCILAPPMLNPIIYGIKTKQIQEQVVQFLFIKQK
Method in brief: as §1

[14] = target: T14, OR52B6 (Homo sapiens) (UniProt Q8NGF0)
T14 sequence (whole entry): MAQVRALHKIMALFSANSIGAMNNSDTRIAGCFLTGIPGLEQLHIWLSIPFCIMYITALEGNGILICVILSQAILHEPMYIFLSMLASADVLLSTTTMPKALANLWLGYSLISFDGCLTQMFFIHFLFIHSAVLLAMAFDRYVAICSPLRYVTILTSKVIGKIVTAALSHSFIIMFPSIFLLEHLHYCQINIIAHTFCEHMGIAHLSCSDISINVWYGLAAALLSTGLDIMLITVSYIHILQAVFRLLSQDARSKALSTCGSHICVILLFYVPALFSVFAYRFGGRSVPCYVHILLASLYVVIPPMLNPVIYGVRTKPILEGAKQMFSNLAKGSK
Method in brief: as §1

[15] = target: T15, OR52D1 (Homo sapiens) (UniProt Q9H346)
T15 sequence (whole entry): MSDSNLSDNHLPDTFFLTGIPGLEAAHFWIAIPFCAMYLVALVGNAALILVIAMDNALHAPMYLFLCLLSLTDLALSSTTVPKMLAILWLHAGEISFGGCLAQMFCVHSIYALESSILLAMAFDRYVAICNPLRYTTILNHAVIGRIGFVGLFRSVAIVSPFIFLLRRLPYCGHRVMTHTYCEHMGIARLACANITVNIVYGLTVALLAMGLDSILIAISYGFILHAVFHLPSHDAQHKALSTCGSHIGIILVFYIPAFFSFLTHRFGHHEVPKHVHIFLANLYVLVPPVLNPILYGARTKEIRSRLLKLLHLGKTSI
Method in brief: as §1

[16] = target: OR52E2 (Homo sapiens) (UniProt Q8NGJ4)
Sequence of OR52E2 (Homo sapiens) (Q8NGJ4 whole entry): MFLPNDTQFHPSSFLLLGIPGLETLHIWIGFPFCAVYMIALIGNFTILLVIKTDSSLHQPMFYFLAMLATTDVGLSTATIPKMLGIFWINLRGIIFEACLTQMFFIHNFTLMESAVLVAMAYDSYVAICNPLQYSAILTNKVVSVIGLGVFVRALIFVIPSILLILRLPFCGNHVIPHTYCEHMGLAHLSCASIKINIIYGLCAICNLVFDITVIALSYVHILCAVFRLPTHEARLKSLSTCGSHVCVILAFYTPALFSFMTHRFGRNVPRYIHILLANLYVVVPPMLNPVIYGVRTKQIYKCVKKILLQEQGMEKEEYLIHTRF
Method in brief: as §1

[17] = target: OR52E4 (Homo sapiens) (UniProt Q8NGH9)
Sequence of OR52E4 (Homo sapiens) (Q8NGH9 whole entry): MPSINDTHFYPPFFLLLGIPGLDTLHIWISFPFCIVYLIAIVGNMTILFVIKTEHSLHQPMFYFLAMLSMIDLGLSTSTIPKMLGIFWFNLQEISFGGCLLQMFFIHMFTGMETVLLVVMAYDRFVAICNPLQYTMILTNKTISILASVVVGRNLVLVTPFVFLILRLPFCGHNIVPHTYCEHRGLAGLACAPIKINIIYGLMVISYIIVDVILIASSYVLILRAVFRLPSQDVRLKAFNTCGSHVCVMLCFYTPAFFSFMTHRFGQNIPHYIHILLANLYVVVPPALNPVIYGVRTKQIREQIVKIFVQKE
Method in brief: as §1

[18] = target: OR52E5 (Homo sapiens) (UniProt Q8NH55)
Sequence of OR52E5 (Homo sapiens) (Q8NH55 whole entry): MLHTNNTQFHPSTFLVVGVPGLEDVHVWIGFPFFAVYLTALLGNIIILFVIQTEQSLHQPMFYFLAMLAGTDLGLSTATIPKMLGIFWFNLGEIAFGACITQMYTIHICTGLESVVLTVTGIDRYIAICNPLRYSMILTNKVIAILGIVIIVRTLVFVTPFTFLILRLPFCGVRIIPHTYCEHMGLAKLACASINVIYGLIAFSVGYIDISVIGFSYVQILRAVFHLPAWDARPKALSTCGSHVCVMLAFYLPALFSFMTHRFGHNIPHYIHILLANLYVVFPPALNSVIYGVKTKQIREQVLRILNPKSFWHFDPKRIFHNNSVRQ
Method in brief: as §1

[19] = target: OR52E6 (Homo sapiens) (UniProt Q96RD3)
Sequence of OR52E6 (Homo sapiens) (Q96RD3 whole entry): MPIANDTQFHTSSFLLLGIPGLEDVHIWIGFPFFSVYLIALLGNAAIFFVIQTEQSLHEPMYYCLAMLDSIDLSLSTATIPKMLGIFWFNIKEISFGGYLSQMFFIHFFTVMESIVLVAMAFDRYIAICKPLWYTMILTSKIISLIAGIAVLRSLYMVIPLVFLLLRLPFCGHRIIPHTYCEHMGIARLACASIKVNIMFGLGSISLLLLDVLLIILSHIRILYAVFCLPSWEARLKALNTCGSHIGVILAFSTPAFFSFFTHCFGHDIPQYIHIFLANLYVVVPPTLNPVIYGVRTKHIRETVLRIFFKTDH
Method in brief: as §1

[20] = target: OR52E1 (Homo sapiens) (UniProt Q8NGJ3)
Sequence of OR52E1 (Homo sapiens) (Q8NGJ3 whole entry): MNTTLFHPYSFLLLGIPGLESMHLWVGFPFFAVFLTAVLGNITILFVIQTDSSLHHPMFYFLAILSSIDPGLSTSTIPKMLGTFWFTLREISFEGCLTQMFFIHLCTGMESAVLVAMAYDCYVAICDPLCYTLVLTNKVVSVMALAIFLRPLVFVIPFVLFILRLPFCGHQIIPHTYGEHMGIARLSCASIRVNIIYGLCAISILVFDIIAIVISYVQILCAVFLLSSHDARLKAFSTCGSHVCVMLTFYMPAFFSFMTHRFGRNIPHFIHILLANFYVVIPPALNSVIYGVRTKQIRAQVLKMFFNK
Method in brief: as §1

Measured: odorant receptor agonist call;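 further: active if original authors judged signal statistically different from baseline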

CCC(S)C(C)CO (configuration not stated)
not listed: [20]
inactive: all other assays above

CCCCCC1=C(C)CCC1=O
inactive: [3]

CCCCCC(S)C(C)CO (configuration not stated)
not listed: [20]
inactive: all other assays above

CC1=C(O)C(=O)C(C)O1 (configuration not stated)
not listed: [7] | [10] | [18]
inactive: all other assays above

CCCCOC=O
inactive: [3]
